Source: ChEMBL document CHEMBL2384952, “Synthesis, antifungal and cytotoxic activities of 2-aryl-3-((piperidin-1-yl)ethyl)thiazolidinones” (Eur J Med Chem, 2013)
≈ marks a conversion by molar mass, not a printed value.

Tests used:
Vero [1] = experiment: Cytotoxicity against African green monkey Vero cells at 394 ug/mL by neutral red dye uptake assay relative to control; type: cell-based; conditions: chlorocebus sabaeus
In short: (§1)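 Vero cells (over 99% viable by trypan blue exclusion) were exposed to serial compound dilutions in E-MEM, with fresh E-MEM as negative control, for 72 h at 37 °C, 5% CO2. Cells were then given 3.3 mg/L neutral red for 2 h, and the dye was extracted with 50% ethanol/1% acetic acid. A540 was read, and viability was calculated as treated/control absorbance × 100.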

Geotrichum = experiment: Antifungal activity against Geotrichum species after 48 hrs by CLSI M27A3 broth microdilution method; type: functional
In short: (§2)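 Yeasts were kept on Sabouraud dextrose agar and subcultured at 35 °C for at least 2 days. They were suspended in saline to McFarland 0.5 and diluted in RPMI. Ten successive dilutions were made from a 1.6 mg/mL DMSO stock per CLSI broth microdilution, then incubated at 37 °C for 48 h. Growth was read visually against a growth-control well, and MIC is the lowest concentration inhibiting growth.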

Vero [2] = experiment: Cytotoxicity against African green monkey Vero cells at 98 ug/mL by neutral red dye uptake assay relative to control; type: cell-based; conditions: chlorocebus sabaeus; in short: as §1
Vero [3] = experiment: Cytotoxicity against African green monkey Vero cells at 787 ug/mL by neutral red dye uptake assay relative to control; type: cell-based; conditions: chlorocebus sabaeus; in short: as §1
Vero [4] = experiment: Cytotoxicity against African green monkey Vero cells at 3150 ug/mL by neutral red dye uptake assay relative to control; type: cell-based; conditions: chlorocebus sabaeus; in short: as §1
Candida albicans = experiment: Antifungal activity against Candida albicans after 48 hrs by CLSI M27A3 broth microdilution method; type: functional; in short: as §2
Rhodotorula [5] = experiment: Antifungal activity against Rhodotorula species after 48 hrs by CLSI M27A3 broth microdilution method; type: functional; in short: as §2
[6] = system: Meyerozyma guilliermondii; experiment: Antifungal activity against Candida guilliermondii after 48 hrs by CLSI M27A3 broth microdilution method; type: functional; in short: as §2
Trichosporon asahii = experiment: Antifungal activity against Trichosporon asahii after 48 hrs by CLSI M27A3 broth microdilution method; type: functional; in short: as §2
Rhodotorula [7] = experiment: Ratio of fluconazole MIC to compound MIC for Rhodotorula species; type: functional
Rhodotorula [8] = experiment: Ratio of fluconazole MFC to compound MFC for Rhodotorula species; type: functional
Vero [9] = experiment: Cytotoxicity against African green monkey Vero cells at 12.3 ug/mL by neutral red dye uptake assay relative to control; type: cell-based; conditions: chlorocebus sabaeus; in short: as §1
Vero [10] = experiment: Cytotoxicity against African green monkey Vero cells at 49 ug/mL by neutral red dye uptake assay relative to control; type: cell-based; conditions: chlorocebus sabaeus; in short: as §1
Papiliotrema laurentii = experiment: Antifungal activity against Cryptococcus laurentii after 48 hrs by CLSI M27A3 broth microdilution method; type: functional; in short: as §2
Vero [11] = experiment: Cytotoxicity against African green monkey Vero cells at 197 ug/mL by neutral red dye uptake assay relative to control; type: cell-based; conditions: chlorocebus sabaeus; in short: as §1
Candida parapsilosis = experiment: Antifungal activity against Candida parapsilosis after 48 hrs by CLSI M27A3 broth microdilution method; type: functional; conditions: Lodderomyces parapsilosis; in short: as §2
Vero [12] = experiment: Cytotoxicity against African green monkey Vero cells at 25 ug/mL by neutral red dye uptake assay relative to control; type: cell-based; conditions: chlorocebus sabaeus; in short: as §1
Vero [13] = experiment: Cytotoxicity against African green monkey Vero cells at 1575 ug/mL by neutral red dye uptake assay relative to control; type: cell-based; conditions: chlorocebus sabaeus; in short: as §1

Row | SMILES | Cell viability (Vero [1]) [%] | MFC (Geotrichum) [µg/mL] | MIC (Geotrichum) [µg/mL] | Cell viability (Vero [2]) [%] | Cell viability (Vero [3]) [%] | Cell viability (Vero [4]) [%] | MFC (Candida albicans) [µg/mL] | MIC (Candida albicans) [µg/mL] | MFC (Rhodotorula [5]) [µg/mL] | MIC (Rhodotorula [5]) [µg/mL] | MFC [6] [µg/mL] | MIC [6] [µg/mL] | MFC (Trichosporon asahii) [µg/mL] | MIC (Trichosporon asahii) [µg/mL] | Cell viability (Vero [9]) [%] | Cell viability (Vero [10]) [%] | MFC (Papiliotrema laurentii) [µg/mL] | MIC (Papiliotrema laurentii) [µg/mL] | Cell viability (Vero [11]) [%] | MFC (Candida parapsilosis) [µg/mL] | other results
1 | O=C1CSC(c2cccc([N+](=O)[O-])c2)N1CCN1CCCCC1 (stereo unspecified) | 60 | 100 (≈ 298 µM) | 100 (≈ 298 µM) | 94 | 15 | 2 | 50 (≈ 149 µM) | 50 (≈ 149 µM) | 16.5 (≈ 49.2 µM) | 16.5 (≈ 49.2 µM) | 100 (≈ 298 µM) | 100 (≈ 298 µM) | > 400 | > 400 | 100 | 100 | 100 (≈ 298 µM) | 100 (≈ 298 µM) | 75 | 100 (≈ 298 µM) | Ratio (Rhodotorula [7]): 1.6; Ratio (Rhodotorula [8]): 1.6; MIC (Candida parapsilosis): 100 µg/mL (≈ 298 µM); Cell viability (Vero [12]): 100%; Cell viability (Vero [13]): 7%
2 | COc1ccccc1C1SCC(=O)N1CCN1CCCCC1 (stereo unspecified) | 67 | 41.5 (≈ 130 µM) | 41.5 (≈ 130 µM) | 100 | 30 | 5 | 100 (≈ 312 µM) | 100 (≈ 312 µM) | 16.5 (≈ 51.5 µM) | 16.5 (≈ 51.5 µM) | 100 (≈ 312 µM) | 100 (≈ 312 µM) | 50 (≈ 156 µM) | 50 (≈ 156 µM) | 100 | 100 | 100 (≈ 312 µM) | 100 (≈ 312 µM) | 72 | 100 (≈ 312 µM) | Ratio (Rhodotorula [7]): 1.6; Ratio (Rhodotorula [8]): 1.6; MIC (Candida parapsilosis): 100 µg/mL (≈ 312 µM); Cell viability (Vero [12]): 100%; Cell viability (Vero [13]): 17%
3 | O=C1CSC(c2ccccc2[N+](=O)[O-])N1CCN1CCCCC1 (stereo unspecified) | 100 | 25 (≈ 74.5 µM) | 25 (≈ 74.5 µM) | 100 | 100 | 30 | 55 (≈ 164 µM) | 55 (≈ 164 µM) | 25 (≈ 74.5 µM) | 25 (≈ 74.5 µM) | 25 (≈ 74.5 µM) | 25 (≈ 74.5 µM) | 100 (≈ 298 µM) | 100 (≈ 298 µM) | 100 | 100 | 100 (≈ 298 µM) | 100 (≈ 298 µM) | 100 | 50 (≈ 149 µM) | MIC (Candida parapsilosis): 50 µg/mL (≈ 149 µM); Cell viability (Vero [12]): 100%; Cell viability (Vero [13]): 24%
4 | O=C1CSC(c2c(Cl)cccc2Cl)N1CCN1CCCCC1 (stereo unspecified) | 32 | 50 (≈ 139 µM) | 50 (≈ 139 µM) | 76 | 11 | 7 | 75 (≈ 209 µM) | 75 (≈ 209 µM) | 30 (≈ 83.5 µM) | 30 (≈ 83.5 µM) | 200 (≈ 557 µM) | 200 (≈ 557 µM) | 50 (≈ 139 µM) | 50 (≈ 139 µM) | 100 | 100 | 200 (≈ 557 µM) | 200 (≈ 557 µM) | 75 | 100 (≈ 278 µM) | MIC (Candida parapsilosis): 100 µg/mL (≈ 278 µM); Cell viability (Vero [12]): 100%; Cell viability (Vero [13]): 10%
